From ChEMBL document CHEMBL1155250, “Novel 1-aminoethyl-3-arylsulfonyl-1H-pyrrolo[2,3-b]pyridines are potent 5-HT(6) agonists” (Bioorg Med Chem, 2009)
Blank lines part the entries; values can stand above or below the compound they belong to.

Columns and labels:
[1] = molecular target: T1, 5-hydroxytryptamine receptor 6 (Homo sapiens, UniProt P50406); test: Displacement of [3H]LSD from human cloned 5HT6 receptor expressed in HeLa cells; format: cell-based
Procedure, shortened: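 Radioligand binding used human 5-HT6 receptor stably expressed in HeLa cells with [3H]LSD as the radioligand. Affinity is reported as Ki.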

[2] = molecular target: T1, 5-hydroxytryptamine receptor 6; test: Agonist activity at human cloned 5HT6 receptor expressed in HeLa cells assessed as induction of adenylyl cyclase activity by RIA; format: functional, cell-based
Procedure, shortened: (§1)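 Transfected HeLa cells expressing human 5-HT6 were washed with Krebs buffer and preincubated 5 min at 37 °C in Krebs with 500 µM IBMX. They were then stimulated 10 min at 37 °C with compound over 0.1–10000 nM. Agonist potency came from concentration–response curves, and percent efficacy was taken relative to a serotonin maximal response.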

[3] = molecular target: T1, 5-hydroxytryptamine receptor 6; test: Agonist activity at human cloned 5HT6 receptor expressed in HeLa cells assessed as induction of adenylyl cyclase activity by RIA relative to serotonin; format: functional, cell-based; procedure, shortened: as §1
[4] = molecular target: 5-hydroxytryptamine receptor 1B (Homo sapiens) (UniProt P28222); test: Displacement of [3H]5-HT from human cloned 5HT1B receptor expressed in CHO cells at 1 uM; format: cell-based
Chain of 5-hydroxytryptamine receptor 1B (Homo sapiens) (P28222 whole entry): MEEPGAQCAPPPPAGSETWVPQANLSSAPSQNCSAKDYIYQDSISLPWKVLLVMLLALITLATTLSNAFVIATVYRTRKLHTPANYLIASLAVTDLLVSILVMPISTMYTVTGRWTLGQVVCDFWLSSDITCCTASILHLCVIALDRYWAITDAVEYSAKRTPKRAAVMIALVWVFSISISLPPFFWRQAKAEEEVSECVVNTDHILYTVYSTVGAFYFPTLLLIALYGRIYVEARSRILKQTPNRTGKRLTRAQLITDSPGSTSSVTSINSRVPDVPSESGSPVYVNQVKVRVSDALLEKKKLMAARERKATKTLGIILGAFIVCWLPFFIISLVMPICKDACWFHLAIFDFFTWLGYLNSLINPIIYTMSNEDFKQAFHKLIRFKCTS
Procedure, shortened: (§2)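 Human 5-HT1B, 5-HT1D and 5-HT1F receptors were stably expressed in CHO cells and labelled with [3H]-5-HT. Results are given as percent inhibition at a single 1 µM concentration.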

[5] = molecular target: 5-hydroxytryptamine receptor 1D (Homo sapiens) (UniProt P28221); test: Displacement of [3H]5-HT from human cloned 5HT1D receptor expressed in CHO cells at 1 uM; format: cell-based; procedure, shortened: as §2
Chain of 5-hydroxytryptamine receptor 1D (Homo sapiens) (P28221 whole entry): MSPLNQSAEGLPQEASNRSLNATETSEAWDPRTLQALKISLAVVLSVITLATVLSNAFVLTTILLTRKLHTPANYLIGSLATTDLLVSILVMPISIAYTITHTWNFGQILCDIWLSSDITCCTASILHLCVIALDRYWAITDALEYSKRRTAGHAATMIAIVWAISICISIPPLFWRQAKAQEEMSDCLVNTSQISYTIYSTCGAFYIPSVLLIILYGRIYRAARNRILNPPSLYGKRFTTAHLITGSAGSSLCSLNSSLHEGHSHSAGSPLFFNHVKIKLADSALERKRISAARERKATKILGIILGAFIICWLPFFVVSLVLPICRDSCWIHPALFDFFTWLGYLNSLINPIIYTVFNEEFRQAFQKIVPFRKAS

[6] = molecular target: T2, 5-hydroxytryptamine receptor 1F (Homo sapiens) (UniProt P30939); test: Displacement of [3H]5-HT from human cloned 5HT1F receptor expressed in CHO cells at 1 uM; format: cell-based; procedure, shortened: as §2
T2 sequence (whole entry): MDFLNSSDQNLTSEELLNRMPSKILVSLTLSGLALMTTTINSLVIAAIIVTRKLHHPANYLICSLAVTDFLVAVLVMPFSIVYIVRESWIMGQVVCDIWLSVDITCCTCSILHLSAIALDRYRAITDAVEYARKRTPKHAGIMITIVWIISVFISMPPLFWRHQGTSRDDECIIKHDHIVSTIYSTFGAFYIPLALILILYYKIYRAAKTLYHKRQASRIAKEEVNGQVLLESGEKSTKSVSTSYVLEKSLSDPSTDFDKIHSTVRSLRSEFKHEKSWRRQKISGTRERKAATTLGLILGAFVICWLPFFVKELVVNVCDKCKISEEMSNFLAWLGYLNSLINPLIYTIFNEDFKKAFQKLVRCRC

[7] = molecular target: 5-hydroxytryptamine receptor 2A (Homo sapiens, UniProt P28223); test: Displacement of [125I]DOI from human cloned 5HT2A receptor expressed in CHO cells; format: cell-based
Chain of 5-hydroxytryptamine receptor 2A (P28223 whole entry): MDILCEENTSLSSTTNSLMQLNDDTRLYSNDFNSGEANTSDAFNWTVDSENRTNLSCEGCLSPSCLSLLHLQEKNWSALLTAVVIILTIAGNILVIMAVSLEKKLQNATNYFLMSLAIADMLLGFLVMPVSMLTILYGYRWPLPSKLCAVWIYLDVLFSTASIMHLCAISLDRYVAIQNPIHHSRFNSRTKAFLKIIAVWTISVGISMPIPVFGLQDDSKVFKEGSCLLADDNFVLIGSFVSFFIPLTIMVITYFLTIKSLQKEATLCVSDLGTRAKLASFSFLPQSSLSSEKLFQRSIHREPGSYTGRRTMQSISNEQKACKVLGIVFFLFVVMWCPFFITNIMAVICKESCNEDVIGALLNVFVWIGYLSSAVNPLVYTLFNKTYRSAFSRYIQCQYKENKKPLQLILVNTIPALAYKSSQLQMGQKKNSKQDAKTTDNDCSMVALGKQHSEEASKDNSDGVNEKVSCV
Procedure, shortened: (§3)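 Binding selectivity used stably expressed human receptors, 5-HT in CHO cells and dopamine in CHO-K1. Radioligands: [125I]DOI for 5-HT2A (agonist radioligand), [3H]-5-HT for 5-HT2C, [3H]LSD for 5-HT7, [3H]spiperone for D2, D3 and D4. Values are IC50 in nM.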

[8] = molecular target: T3, 5-hydroxytryptamine receptor 2C (Homo sapiens, UniProt P28335); test: Displacement of [3H]5-HT from human cloned 5HT2C receptor expressed in CHO cells; format: cell-based; procedure, shortened: as §3
T3 sequence (P28335 whole entry): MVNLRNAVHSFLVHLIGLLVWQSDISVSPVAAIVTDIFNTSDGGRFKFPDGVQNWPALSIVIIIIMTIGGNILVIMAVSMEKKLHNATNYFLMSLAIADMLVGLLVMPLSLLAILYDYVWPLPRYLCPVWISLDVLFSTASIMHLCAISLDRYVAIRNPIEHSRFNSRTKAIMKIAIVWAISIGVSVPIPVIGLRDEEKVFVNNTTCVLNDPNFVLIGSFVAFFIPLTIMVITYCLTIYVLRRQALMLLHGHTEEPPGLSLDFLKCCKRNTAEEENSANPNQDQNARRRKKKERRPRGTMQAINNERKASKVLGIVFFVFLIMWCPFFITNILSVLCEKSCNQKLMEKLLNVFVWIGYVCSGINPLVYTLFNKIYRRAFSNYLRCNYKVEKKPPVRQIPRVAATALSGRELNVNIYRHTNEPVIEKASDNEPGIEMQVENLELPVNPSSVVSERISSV

[9] = molecular target: 5-hydroxytryptamine receptor 7 (Homo sapiens, UniProt P34969); test: Displacement of [3H]LSD from human cloned 5HT7 receptor expressed in CHO cells; format: cell-based; procedure, shortened: as §3
Chain of 5-hydroxytryptamine receptor 7 (P34969 whole entry): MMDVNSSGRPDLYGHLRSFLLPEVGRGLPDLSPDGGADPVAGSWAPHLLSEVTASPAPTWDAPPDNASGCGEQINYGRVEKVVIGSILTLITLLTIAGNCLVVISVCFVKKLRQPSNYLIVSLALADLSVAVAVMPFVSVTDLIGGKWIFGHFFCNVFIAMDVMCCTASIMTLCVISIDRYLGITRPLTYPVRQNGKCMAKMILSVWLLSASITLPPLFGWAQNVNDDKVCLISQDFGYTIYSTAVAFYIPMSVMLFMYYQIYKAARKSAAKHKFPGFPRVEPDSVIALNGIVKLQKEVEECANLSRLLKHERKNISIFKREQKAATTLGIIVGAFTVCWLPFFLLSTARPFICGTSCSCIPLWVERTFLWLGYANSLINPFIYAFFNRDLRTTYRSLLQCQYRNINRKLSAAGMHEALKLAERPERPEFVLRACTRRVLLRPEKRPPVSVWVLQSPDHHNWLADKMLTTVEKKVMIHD

D(2) dopamine receptor = D(2) dopamine receptor (Homo sapiens, UniProt P14416); test: Displacement of [3H]spiperone from human cloned dopamine D2 receptor expressed in CHO-K1 cells; format: cell-based; procedure, shortened: as §3
Chain of D(2) dopamine receptor (P14416 whole entry): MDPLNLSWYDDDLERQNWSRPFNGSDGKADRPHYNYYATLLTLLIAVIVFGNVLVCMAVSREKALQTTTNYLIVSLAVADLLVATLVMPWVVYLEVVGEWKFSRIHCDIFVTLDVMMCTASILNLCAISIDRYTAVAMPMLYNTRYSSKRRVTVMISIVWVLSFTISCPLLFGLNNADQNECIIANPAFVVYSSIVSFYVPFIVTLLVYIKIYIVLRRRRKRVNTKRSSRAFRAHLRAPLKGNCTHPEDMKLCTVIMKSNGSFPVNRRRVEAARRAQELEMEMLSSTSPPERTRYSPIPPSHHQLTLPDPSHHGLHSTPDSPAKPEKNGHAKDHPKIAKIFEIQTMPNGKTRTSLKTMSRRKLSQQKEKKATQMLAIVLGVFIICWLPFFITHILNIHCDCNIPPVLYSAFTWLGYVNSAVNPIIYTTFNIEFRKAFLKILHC

D(3) dopamine receptor = D(3) dopamine receptor (Homo sapiens, UniProt P35462); test: Displacement of [3H]spiperone from human cloned dopamine D3 receptor expressed in CHO-K1 cells; format: cell-based; procedure, shortened: as §3
Chain of D(3) dopamine receptor (P35462 whole entry): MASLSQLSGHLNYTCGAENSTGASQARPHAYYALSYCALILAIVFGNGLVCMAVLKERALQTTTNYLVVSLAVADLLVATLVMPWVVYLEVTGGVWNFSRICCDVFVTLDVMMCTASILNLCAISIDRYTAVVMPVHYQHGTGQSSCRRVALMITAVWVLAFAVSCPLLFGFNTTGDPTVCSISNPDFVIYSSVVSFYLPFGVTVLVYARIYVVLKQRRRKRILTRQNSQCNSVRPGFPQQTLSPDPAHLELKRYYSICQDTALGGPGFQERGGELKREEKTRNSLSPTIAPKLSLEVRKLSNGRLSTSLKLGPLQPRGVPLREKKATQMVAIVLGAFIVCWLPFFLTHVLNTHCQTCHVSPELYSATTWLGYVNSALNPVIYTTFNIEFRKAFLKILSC

D(4) dopamine receptor = molecular target: T4, D(4) dopamine receptor (Homo sapiens, UniProt P21917); test: Displacement of [3H]spiperone from human cloned dopamine D4 receptor expressed in CHO-K1 cells; format: cell-based; procedure, shortened: as §3
T4 sequence (P21917 whole entry): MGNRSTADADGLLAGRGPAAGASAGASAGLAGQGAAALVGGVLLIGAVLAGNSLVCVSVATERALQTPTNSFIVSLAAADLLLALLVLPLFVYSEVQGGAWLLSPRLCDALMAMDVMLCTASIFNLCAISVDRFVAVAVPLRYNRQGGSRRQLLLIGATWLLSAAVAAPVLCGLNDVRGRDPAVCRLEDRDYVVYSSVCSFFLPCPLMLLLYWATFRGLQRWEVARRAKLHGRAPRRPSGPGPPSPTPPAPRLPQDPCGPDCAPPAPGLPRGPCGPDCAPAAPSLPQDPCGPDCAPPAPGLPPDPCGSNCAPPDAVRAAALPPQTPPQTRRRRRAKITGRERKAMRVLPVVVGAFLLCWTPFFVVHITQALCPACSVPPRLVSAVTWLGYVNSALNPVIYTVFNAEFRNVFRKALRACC

Homo sapiens [10] = species: Homo sapiens; test: Selectivity ratio of IC50 for human cloned 5HT1B receptor to human cloned 5HT6 receptor
Homo sapiens [11] = species: Homo sapiens; test: Selectivity ratio of IC50 for human cloned 5HT1D receptor to human cloned 5HT6 receptor
Homo sapiens [12] = species: Homo sapiens; test: Selectivity ratio of IC50 for human cloned 5HT1F receptor to human cloned 5HT6 receptor
Homo sapiens [13] = species: Homo sapiens; test: Selectivity ratio of IC50 for human cloned 5HT2A receptor to human cloned 5HT6 receptor
Homo sapiens [14] = species: Homo sapiens; test: Selectivity ratio of IC50 for human cloned 5HT2C receptor to human cloned 5HT6 receptor
Homo sapiens [15] = species: Homo sapiens; test: Selectivity ratio of IC50 for human cloned 5HT7 receptor to human cloned 5HT6 receptor
Homo sapiens [16] = species: Homo sapiens; test: Selectivity ratio of IC50 for human cloned dopamine D2 receptor to human cloned 5HT6 receptor
Homo sapiens [17] = species: Homo sapiens; test: Selectivity ratio of IC50 for human cloned dopamine D3 receptor to human cloned 5HT6 receptor
Homo sapiens [18] = species: Homo sapiens; test: Selectivity ratio of IC50 for human cloned dopamine D4 receptor to human cloned 5HT6 receptor
[19] = molecular target: T1, 5-hydroxytryptamine receptor 6; test: Antagonist activity at human cloned 5HT6 receptor expressed in HeLa cells assessed as inhibition of adenylyl cyclase activity by RIA; format: functional, cell-based
[20] = molecular target: T1, 5-hydroxytryptamine receptor 6; test: Antagonist activity at human cloned 5HT6 receptor expressed in HeLa cells assessed as inhibition of adenylyl cyclase activity by RIA relative to serotonin; format: functional, cell-based

T1 sequence (P50406 whole entry): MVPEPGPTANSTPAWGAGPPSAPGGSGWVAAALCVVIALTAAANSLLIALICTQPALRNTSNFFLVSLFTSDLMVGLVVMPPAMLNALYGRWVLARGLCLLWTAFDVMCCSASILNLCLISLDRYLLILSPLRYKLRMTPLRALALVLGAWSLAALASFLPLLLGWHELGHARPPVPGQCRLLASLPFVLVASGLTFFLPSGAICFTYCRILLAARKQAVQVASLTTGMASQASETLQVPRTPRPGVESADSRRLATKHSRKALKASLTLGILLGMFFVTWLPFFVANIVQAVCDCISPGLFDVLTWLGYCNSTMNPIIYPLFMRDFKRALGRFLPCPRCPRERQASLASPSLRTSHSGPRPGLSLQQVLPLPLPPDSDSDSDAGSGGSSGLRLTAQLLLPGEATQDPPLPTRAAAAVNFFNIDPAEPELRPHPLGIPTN

Compound: CN(C)CCn1cc(S(=O)(=O)c2ccc(Cl)s2)c2cccnc21
Ki [1]: 3.3 nM
EC50 [2]: 32 nM
Emax [3]: 93%

Compound: CN(C)CCn1cc(S(=O)(=O)c2cccc3ccccc23)c2cccnc21
EC50 [2]: 51 nM
Emax [3]: 63%
inhibition [4]: 40%
inhibition [5]: 0%
inhibition [6]: 10%
IC50 [7]: 938 nM
IC50 [8]: 1140 nM
IC50 [9]: 511 nM
IC50 (D(2) dopamine receptor): > 5000 nM
IC50 (D(3) dopamine receptor): 1560 nM
IC50 (D(4) dopamine receptor): > 5000 nM
Ratio IC50 (Homo sapiens [10]): > 50
Ratio IC50 (Homo sapiens [11]): > 50
Ratio IC50 (Homo sapiens [12]): > 50
Ratio IC50 (Homo sapiens [13]): > 50
Ratio IC50 (Homo sapiens [14]): > 50
Ratio IC50 (Homo sapiens [15]): > 50
Ratio IC50 (Homo sapiens [16]): > 50
Ratio IC50 (Homo sapiens [17]): > 50
Ratio IC50 (Homo sapiens [18]): > 50

Compound: CN(C)CCn1cc(S(=O)(=O)c2ccccc2)c2ccccc21
EC50 [2]: 366 nM
Emax [3]: 63%

Compound: NCCn1cc(S(=O)(=O)c2cccc3ccccc23)c2cccnc21
Ki [1]: 1.6 nM
EC50 [2]: 63 nM
Emax [3]: 65%

Compound: CN(C)CCn1cc(S(=O)(=O)c2cccc(Cl)c2)c2cccnc21
Ki [1]: 2.3 nM
EC50 [2]: 15 nM
Emax [3]: 86%
inhibition [4]: 46%
inhibition [5]: 10%
inhibition [6]: 29%
IC50 [7]: 131 nM
IC50 [8]: 477 nM
IC50 [9]: 1220 nM
IC50 (D(2) dopamine receptor): > 5000 nM
IC50 (D(3) dopamine receptor): > 5000 nM
IC50 (D(4) dopamine receptor): > 5000 nM
Ratio IC50 (Homo sapiens [10]): > 50
Ratio IC50 (Homo sapiens [11]): > 50
Ratio IC50 (Homo sapiens [12]): > 50
Ratio IC50 (Homo sapiens [13]): > 50
Ratio IC50 (Homo sapiens [14]): > 50
Ratio IC50 (Homo sapiens [15]): > 50
Ratio IC50 (Homo sapiens [16]): > 50
Ratio IC50 (Homo sapiens [17]): > 50
Ratio IC50 (Homo sapiens [18]): > 50

Compound: CNCCn1cc(S(=O)(=O)c2cccc(F)c2)c2cccnc21
IC50 [19]: 6.2 nM
Imax [20]: 93%

Compound: NCCn1cc(S(=O)(=O)c2ccccc2)c2ccccc21
EC50 [2]: 178 nM
Emax [3]: 67%

Next, values leading:

Ki [1]: 5.5 nM
EC50 [2]: 27 nM
Emax [3]: 100%
inhibition [4]: 11%
inhibition [5]: 16%
inhibition [6]: 14%
IC50 [7]: > 5000 nM
IC50 [8]: > 5000 nM
IC50 [9]: > 5000 nM
IC50 (D(2) dopamine receptor): > 5000 nM
IC50 (D(3) dopamine receptor): > 5000 nM
IC50 (D(4) dopamine receptor): > 5000 nM
Ratio IC50 (Homo sapiens [10]): > 50
Ratio IC50 (Homo sapiens [11]): > 50
Ratio IC50 (Homo sapiens [12]): > 50
Ratio IC50 (Homo sapiens [13]): > 50
Ratio IC50 (Homo sapiens [14]): > 50
Ratio IC50 (Homo sapiens [15]): > 50
Ratio IC50 (Homo sapiens [16]): > 50
Ratio IC50 (Homo sapiens [17]): > 50
Ratio IC50 (Homo sapiens [18]): > 50
Compound: NCCn1cc(S(=O)(=O)c2ccccc2)c2cccnc21

Ki [1]: 2.9 nM
EC50 [2]: 35 nM
Emax [3]: 65%
Compound: NCCn1cc(S(=O)(=O)c2cc(Cl)cc(Cl)c2)c2cccnc21

Ki [1]: 4.3 nM
EC50 [2]: 28 nM
Emax [3]: 80%
Compound: CN(C)CCn1cc(S(=O)(=O)c2cc(Cl)cc(Cl)c2)c2cccnc21

EC50 [2]: 166 nM
Emax [3]: 100%
Compound: NCCn1cc(S(=O)(=O)c2ccc(F)cc2)c2cccnc21

Ki [1]: 11.7 nM
IC50 [19]: 15 nM
Imax [20]: 97%
Compound: CN(C)CCn1cc(S(=O)(=O)c2cc(Cl)ccc2Cl)c2cccnc21

IC50 [19]: 8.3 nM
Imax [20]: 100%
Compound: CNCCn1cc(S(=O)(=O)c2cccc(Cl)c2)c2cccnc21
